Source: PubChem (Sanford-Burnham Center for Chemical Genomics)
APJ antagonist: blocks the human apelin receptor APJ | CHO-K1 APJ beta-arrestin complementation, luminescence | P35414 | 330,000 compounds, 0.32% hits | inhibition, % at 20 µM;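 active = inhibition above about 40% at 20 µM, limit read from the data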;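 also: cells challenged with 10 nM apelin-13 agonist together with compound; plate controls were apelin-13 plus DMSO wells for no effect and DMSO wells lacking apelin-13 for full effect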
APJ agonist: activates the human apelin receptor APJ; P35414; CHO-K1 APJ PathHunter beta-arrestin, luminescence; 0% DMSO wells, 100% apelin; activation, % at 20 µM; 330,000 compounds, 0.11% hits;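 active = activation more than six SD over the plate average, tested at 20 µM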;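 also: 0% = DMSO alone and 100% = apelin-13 at 10 nM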
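Test system – PathHunter CHO-K1 APJ (AGTRL-1) beta-arrestin reporter cells · Input – 1000 cells/well · Compound – single test compound dose, 20 µM final, 1% DMSO · Times – compound stimulation 90 min at 25 °C, detection 60 min · Technique – beta-gal luminescence · Read-out basis – APJ–arrestin association signal · Control set – negative DMSO alone, positive Apelin-13 at 10 nM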
CXCR6 inh: blocks human CXCR6 beta-arrestin recruitment; O00574; CHO-K1 PathHunter CXCR6 beta-arrestin, luminescence; inhibition, % at 20 µM; 360,000 compounds, 0.36% hits; AID 602244; in the data active = inhibition above about 34%, passing the limit was not always enough;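 also: antagonist mode with CXCL16 agonist at 10 nM final; 0% = 10 nM CXCL16 with DMSO and 100% = unstimulated wells without agonist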
Target sequence (O00574 whole entry, looked up): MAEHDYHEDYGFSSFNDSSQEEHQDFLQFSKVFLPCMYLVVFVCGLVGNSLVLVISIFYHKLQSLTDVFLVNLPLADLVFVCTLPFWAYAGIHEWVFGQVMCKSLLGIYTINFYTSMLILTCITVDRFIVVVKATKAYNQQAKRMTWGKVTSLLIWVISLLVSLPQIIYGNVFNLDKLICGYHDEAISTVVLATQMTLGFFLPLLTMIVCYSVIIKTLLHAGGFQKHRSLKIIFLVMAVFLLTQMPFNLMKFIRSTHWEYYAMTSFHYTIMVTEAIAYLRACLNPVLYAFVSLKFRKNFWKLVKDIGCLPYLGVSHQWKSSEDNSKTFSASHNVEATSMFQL
CCR6 antag: CCR6 (human) receptor antagonism; 340,000 compounds, 0.49% hits; P51684; CHO-K1 CCR6 PathHunter beta-arrestin, luminescence, CCL20-stimulated; inhibition, % at 20 µM;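 active = compounds whose inhibition of the agonist-driven luminescence signal at 20 µM reaches about 50%, limit read from the data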;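 also: cells stimulated with CCL20 at 14 nM final; plate controls were DMSO with CCL20 for no effect and DMSO without agonist for full effect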
Target sequence (P51684 whole entry, looked up): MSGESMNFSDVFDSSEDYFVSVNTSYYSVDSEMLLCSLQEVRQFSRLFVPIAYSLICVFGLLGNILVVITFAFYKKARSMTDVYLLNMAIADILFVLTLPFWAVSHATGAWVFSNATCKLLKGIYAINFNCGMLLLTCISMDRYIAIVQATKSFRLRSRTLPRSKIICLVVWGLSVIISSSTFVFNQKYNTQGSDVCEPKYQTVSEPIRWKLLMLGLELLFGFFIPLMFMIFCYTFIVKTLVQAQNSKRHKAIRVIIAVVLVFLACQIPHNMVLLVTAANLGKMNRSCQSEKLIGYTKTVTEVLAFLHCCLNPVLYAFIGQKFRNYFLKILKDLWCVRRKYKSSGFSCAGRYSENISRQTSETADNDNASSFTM
EBI2 antag: EBI2 (human) antagonism | inhibition, % at 5 µM | EBI2 beta-arrestin recruitment, luminescence, 7a,25-OHC stimulated | 360,000 compounds, 0.81% hits | P32249 | AID 651636; in the data active = inhibition above about 38%;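 also: enzyme fragment complementation signal reports receptor beta-arrestin coupling in cells; 0% = agonist plus DMSO wells and 100% = wells without agonist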
EBI2 antag conf: EBI2 (human) antagonism, single concentration confirmation; shares compounds with EBI2 antag; EBI2 beta-arrestin luminescence, 7a,25-OHC antagonism; inhibition, % at 5 µM; 2,400 compounds, 29% hits; AID 651997;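 active = inhibition of at least 50%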
EBI2 ag: counter-screen for EBI2 antagonists: EBI2 agonist activity. shares compounds with EBI2 antag. activation, % at 5 µM. EBI2-expressing cells, agonist mode, luminescence, 60 min; 0% vehicle, 100% 7α,25-dihydroxycholesterol control. 2,400 tested, under 10 active;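 active = activation of at least 50%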
bGal cs: beta-galactosidase inhibition counter-screen; purified beta-galactosidase, luminescent Galacton Star, 15 min; 2,400 compounds, 1% hits; shares compounds with EBI2 antag; inhibition, % at 5 µM;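 active = replicate-average signal at least 3 plate SD below neutral wells, shown as high inhibition, flagging enzyme-inhibiting false positives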;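 also: 0% = DMSO wells with enzyme and 100% = wells lacking enzyme; higher means stronger loss of beta-gal luminescence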
* marks the source's active call; other numbers are inactive results; . = not tested or not shown. Sampled rows, rich in hits. Any-hit rate of the full collection: about 1.5%.

SMILES | APJ antagonist | APJ agonist | CXCR6 inh | CCR6 antag | EBI2 antag | EBI2 antag conf | EBI2 ag | bGal cs
O=S(=O)(c1ccc2nc(-c3ccccc3)[nH]c2c1)N1CCN(c2cccc(Cl)c2)CC1 | -33.3 | 8.1 | 2.8 | -7.7 | -2.8 | . | . | .
C#CCOc1ccc(CNC[C@H]2O[C@@H](n3ccc(=O)[nH]c3=O)[C@H](O)[C@@H]2O)cc1 | . | . | -4.0 | . | -2.5 | . | . | .
COc1ccccc1N1CCN(C(=O)c2cc(-c3ccccc3)on2)CC1 | -9.0 | 2.6 | 26.6 | 5.1 | 63.2* | 54.0* | 0.2 | 4.7
CCC(C(=O)c1ccc2ncccc2c1)c1ccccc1 (configuration not stated) | 10.2 | -3.6 | -1.8 | 10.1 | 60.9* | 46.2 | 1.4 | -2.6
O=C(NCc1ccco1)c1[nH]c(C(F)(F)F)nc1-c1ccccc1 | . | . | -0.6 | . | 6.3 | . | . | .
COc1cc(Br)cc(/C=C/c2ccc3cccc(O)c3n2)c1OC | 27.0 | -7.7 | 20.9 | 36.0 | 32.0 | . | . | .
O=C(c1ccco1)N1CCN(C(=O)c2cc3c(=O)oc4ccccc4c3s2)CC1 | . | . | -0.5 | -28.5 | 80.5* | 60.9* | 0.9 | -4.1
COc1ccc2cc(C(=O)N3CCC(Cc4ccccc4)CC3)[nH]c2c1 | -2.0 | -1.3 | 9.0 | -0.5 | 76.8* | 53.3* | 0.8 | 3.3
NNC(=S)Nc1ccc(S(=O)(=O)N2CCCCC2)cc1 | 8.5 | 0.9 | -9.6 | 1.6 | 43.6* | 37.8 | 0.7 | 6.0
COC(=O)c1ccc(CNC(=O)C(C)N=C2NS(=O)(=O)c3ccccc32)cc1 (configuration not stated) | 20.9 | -3.4 | 5.9 | 2.3 | 6.1 | . | . | .
COc1cc(-c2cc(NC=O)c3ncc(-c4ccc(C(C)=O)cc4)n3c2)ccc1O | . | . | 6.0 | . | 29.8 | . | . | .
Nc1ccc2c(c1)[nH]c(=O)c1cc(N)ccc12 | . | . | -11.5 | . | -6.0 | . | . | .
O=C(O)COc1ccc(NC(=O)c2ccc3c(c2)C(=O)N(CC2CCCO2)C3=O)cc1 (configuration not stated) | . | . | -2.2 | . | -0.9 | . | . | .
COc1ccc(CCN2C(=O)C(Oc3ccccc3)C2c2ccc3c(c2)OCO3)cc1 (configuration not stated) | 3.4 | 2.4 | -6.3 | 4.3 | 42.0* | 37.3 | 2.3 | -2.9
COc1cccc(OCCNc2cc(N3CCCCC3)ccc2[N+](=O)[O-])c1 | 23.8 | -6.4 | 27.7 | 24.4 | 60.7* | 46.5 | 0.1 | 5.7
CC(C)C[C@H]1CNC(=S)N1C[C@H]1CCCN1C[C@H](CC(C)C)N1C[C@H](Cc2ccc(O)cc2)N(CCc2ccccc2)C1=S | . | . | 11.7 | . | 43.5* | 14.2 | 0.8 | 8.4
C=CCN(C(=O)C1CSC2(C)CCC(=O)N12)c1nc(-c2ccccc2)cs1 (configuration not stated) | 27.3 | 0.5 | 10.8 | 11.0 | 48.1* | 63.5* | -0.9 | -19.0
O=C(Nc1cccc(S(=O)(=O)N2CCCCCC2)c1)C1CCN(C(=O)c2ccc(Cl)cc2)CC1 | 11.0 | -1.6 | -10.5 | 20.2 | 52.1* | 30.4 | -0.9 | 6.7
Cc1cccnc1NCc1ccc(O)c2ncccc12 | 5.6 | -5.2 | 6.8 | 8.7 | 55.9* | 22.2 | 0.5 | 7.2
CCc1ccc(/C=C\C(=O)N2CCCC2)cc1 | 6.8 | -3.7 | 12.5 | -1.1 | 46.8* | 21.2 | -2.0 | -8.3
COc1cccc(C(C)(O)c2nc(-c3cccc(C#N)c3)cs2)c1 (configuration not stated) | . | . | 2.7 | . | 1.2 | . | . | .
CCOc1ccc(NC(=S)N2CCC(C(O)(c3ccccc3)c3ccccc3)CC2)cc1 | -13.7 | 1.8 | 2.5 | 9.0 | 44.4* | 2.3 | -0.8 | -7.5
O=C(COc1ccc(Br)cc1)N1CCN(c2ccc([N+](=O)[O-])c(N3CCCCC3)c2)CC1 | 7.9 | 1.2 | 13.5 | 15.3 | 77.0* | 56.7* | -1.2 | 8.8
C/C(=N\NC(=O)COc1ccccc1-c1ccccc1)c1cccnc1 | -8.4 | 3.7 | -0.6 | 6.5 | 2.4 | . | . | .
Cc1cc2nc(-c3ccccc3)c(CC(C)(C)C)n2c(C)c1Br | . | . | -9.6 | . | -9.3 | . | . | .
SMILES | APJ antagonist | APJ agonist | CXCR6 inh | CCR6 antag | EBI2 antag | EBI2 antag conf | EBI2 ag | bGal cs
COCCN1C(=O)c2cc(C(=O)Nc3cccc(F)c3)ccc2C1Nc1cccc(F)c1 (configuration not stated) | -0.1 | 3.0 | 0.2 | 2.4 | 75.2* | 38.9 | -0.2 | -16.4
CC(=O)N1CCN(C(=O)c2cccc(NS(=O)(=O)c3ccc(Br)cc3)c2)CC1 | 8.8 | -4.4 | -0.3 | 9.6 | -9.6 | . | . | .
CN(c1ccc(F)cc1)S(=O)(=O)c1ccc(Cl)c(C(=O)NCC2(N3CCOCC3)CCCCC2)c1 | . | . | 5.3 | 18.2 | 16.6 | . | . | .
O=C(COC(=O)c1cc(=O)[nH]c2ccccc12)Nc1nc(-c2ccc(F)cc2)cs1 | . | . | -4.7 | -10.8 | 9.4 | . | . | .
CCOC(=O)[C@]12Cc3c(cc(OC)c(OC)c3OC)[C@H]1N(Cc1ccccc1)C(=O)c1cc(OC)ccc12 | . | . | 11.7 | . | 24.0 | . | . | .
O=C(/C=C/c1ccc(Cl)cc1)Nc1ccc(N2CCCCC2)cc1 | -5.1 | -0.2 | 2.7 | 4.6 | 44.0* | 9.6 | -1.0 | -2.3
CCCCCCN1CCN(C2CN(Cc3cn(Cc4ccc(C)cc4)nn3)S(=O)(=O)C2)CC1 (configuration not stated) | . | . | -3.8 | . | 4.3 | . | . | .
COC(=O)C[C@@H]1C=C[C@@H](NS(=O)(=O)c2ccc(OC)cc2)[C@@H](CO)O1 | . | . | . | . | -11.7 | . | . | .
CN(Cc1ccc(Cl)c(Cl)c1)C(=O)c1cccc(S(=O)(=O)N2CCN(Cc3ccccc3)CC2)c1 | 15.4 | -3.6 | -2.8 | 2.4 | 57.7* | 28.1 | 0.9 | 6.3
C=CCN(CC=C)Cc1cc(=O)oc2cc(C)c(C)cc12 | . | . | -4.0 | . | 9.1 | . | . | .
O=C(CSc1nc2cc([N+](=O)[O-])ccc2n1-c1ccccc1)NCc1ccc2c(c1)OCO2 | 14.5 | -3.5 | -2.9 | 3.9 | 54.8* | 24.2 | -0.9 | -7.8
Cc1ccc2cc3cc(C(=O)N4CCN(C(=O)c5ccco5)CC4)sc3nc2c1 | 6.6 | -1.5 | 1.9 | -11.8 | 63.3* | 30.2 | -1.1 | -6.9
O=C(N/N=C(\c1ccccc1)c1cccnc1)c1ccc(O)cc1 | 0.8 | -3.4 | 0.8 | 11.7 | -6.5 | . | . | .
Cn1c(=O)n(C)c2cc([N+](=O)[O-])c(N3CCN(C(=O)c4cccc(F)c4)CC3)cc21 | 17.2 | -4.9 | 18.3 | 22.0 | 13.1 | . | . | .
O=C(/C=C/c1cccc([N+](=O)[O-])c1)N1CCN(S(=O)(=O)c2cccs2)CC1 | -6.5 | -0.9 | 0.7 | 7.1 | 47.1* | 41.2 | 0.3 | 6.8
O=C(/C=C/c1ccc(Cl)cc1)N1CCN(c2ccccn2)CC1 | 9.0 | 0.9 | 4.5 | 20.0 | 93.1* | 80.5* | -1.5 | -8.1
